Measured values of several laboratories.
Protocols differ between the studies behind these lines.
Target: Dual specificity protein kinase CLK4 (CLK4, Homo sapiens, UniProt Q9HAZ1)

SMILES | assay | conditions | measurement | value
COc1cc(Nc2ncc(F)c(Nc3ccc4c(n3)NC(=O)C(C)(C)O4)n2)cc(OC)c1OC | binding, competition with immobilised ligand | 10 µM | inhibition | 85%
Cn1cncc1[C@@](O)(COc1ccc(C#N)cc1-c1ccc(OC(F)(F)F)cc1)c1ccc(C#N)cc1 | cell-free assay, competition with immobilised ligand | 1 µM | remaining binding | 96%
CC(C)(C)c1cc(C=C(C#N)C#N)cc(Br)c1O | enzyme activity, inhibitor | 0.5 µM | remaining activity | 88.6%
Nc1ncc(-c2nc(N3CCOCC3)nc(N3CCOCC3)n2)c(C(F)F)n1 | binding, competition with immobilised ligand | 10 µM | remaining binding | 30%
COc1ncccc1-c1cnn2ccc(N3CCN(C(=O)OC(C)C)CC3)nc12 | binding, competition with immobilised ligand | 1 µM | remaining binding | 98%
C#Cc1n[nH]c2c(-c3cn([C@@H](C)c4ccccn4)c(=O)[nH]c3=O)cc(F)cc12 | enzyme activity, inhibitor | 0.1 µM | inhibition | 8.9%
Cc1nn(C)cc1-c1nc2c(N3CCN(Cc4ccc(Cl)cc4)CC3)c(Cl)cnc2[nH]1 | binding, competition with immobilised ligand | 1 µM | remaining binding | 100%
O=c1[nH]c2ccccc2n1C1CCN(Cc2ccc(-c3[nH]c4cc5ncnc5cc4nc3-c3ccccc3)cc2)CC1 | cell-free assay | 0.5 µM | remaining signal | 92.8%
C#Cc1n[nH]c2c(-c3cn([C@@H](C)c4ccccc4)c(=O)[nH]c3=O)cc(F)cc12 | enzyme activity, inhibitor | 0.1 µM | inhibition | -0.9%
